For three compounds, inhibition and IC50 results are on record in ChEMBL document CHEMBL2069235, “Synthesis and biological evaluation of tyrosine modified analogues of the α4β7 integrin inhibitor biotin-R₈ERY” (Bioorg Med Chem, 2012).

Active and inactive are the calls of the source. No cut-off for these calls is given here. *1 amine or outer side, *2 acyl side, *3 side chain or, on linkers, in order; H or OH if unused. Where a SMILES comes first, the peptide text is derived from it. [ ]: non-standard residue; d: D form. The star is where a group is joined. X2 = CCc1ccc(-c2ccc(C[C@H](N[*:1])C(=O)[*:2])cc2)cc1; Biotin = O=C1N[C@H]2[C@H](CS[C@H]2CCCCC(=O)*)N1; X1 = O=C([C@H](Cc1ccc(C2CCCCC2)cc1)N[*:1])[*:2]; Bip = N[C@@H](Cc1ccc(-c2ccccc2)cc1)C(=O)O

What all share (type): cell-based
Assay [1] addresses T1, Integrin alpha-4/beta-7 (Mus musculus) (UniProt Q00651+P26011). Briefly: Inhibition of alpha4beta7 assessed as inhibition of Mn(2+)-activated adhesion of mouse TK-1 T cells to mouse MAdCAM-1 at 50 uM incubated for 1 hr by cell adhesion assay. The method in brief:
(§1)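 TK-1 cells (mouse AKR/Cum α4β7+/α4β1− CD8 T lymphoma), grown at 37 °C in RPMI 1640 with 10% FCS and 0.05 mM β-mercaptoethanol, were washed and held 1 h at room temperature in HBSS/10 mM Hepes with peptide. They were then activated with 2 mM MnCl₂ and added at 10⁶ cells/well to glass slides coated with mouse MAdCAM-1-Fc (10 μg/ml, FBS-blocked). Adhesion ran 30 min.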

In a further assay the target is T2, Integrin alpha-4/beta-7 (Mus musculus, UniProt P26011+Q00651).
T2 sequence (Q00651 whole entry): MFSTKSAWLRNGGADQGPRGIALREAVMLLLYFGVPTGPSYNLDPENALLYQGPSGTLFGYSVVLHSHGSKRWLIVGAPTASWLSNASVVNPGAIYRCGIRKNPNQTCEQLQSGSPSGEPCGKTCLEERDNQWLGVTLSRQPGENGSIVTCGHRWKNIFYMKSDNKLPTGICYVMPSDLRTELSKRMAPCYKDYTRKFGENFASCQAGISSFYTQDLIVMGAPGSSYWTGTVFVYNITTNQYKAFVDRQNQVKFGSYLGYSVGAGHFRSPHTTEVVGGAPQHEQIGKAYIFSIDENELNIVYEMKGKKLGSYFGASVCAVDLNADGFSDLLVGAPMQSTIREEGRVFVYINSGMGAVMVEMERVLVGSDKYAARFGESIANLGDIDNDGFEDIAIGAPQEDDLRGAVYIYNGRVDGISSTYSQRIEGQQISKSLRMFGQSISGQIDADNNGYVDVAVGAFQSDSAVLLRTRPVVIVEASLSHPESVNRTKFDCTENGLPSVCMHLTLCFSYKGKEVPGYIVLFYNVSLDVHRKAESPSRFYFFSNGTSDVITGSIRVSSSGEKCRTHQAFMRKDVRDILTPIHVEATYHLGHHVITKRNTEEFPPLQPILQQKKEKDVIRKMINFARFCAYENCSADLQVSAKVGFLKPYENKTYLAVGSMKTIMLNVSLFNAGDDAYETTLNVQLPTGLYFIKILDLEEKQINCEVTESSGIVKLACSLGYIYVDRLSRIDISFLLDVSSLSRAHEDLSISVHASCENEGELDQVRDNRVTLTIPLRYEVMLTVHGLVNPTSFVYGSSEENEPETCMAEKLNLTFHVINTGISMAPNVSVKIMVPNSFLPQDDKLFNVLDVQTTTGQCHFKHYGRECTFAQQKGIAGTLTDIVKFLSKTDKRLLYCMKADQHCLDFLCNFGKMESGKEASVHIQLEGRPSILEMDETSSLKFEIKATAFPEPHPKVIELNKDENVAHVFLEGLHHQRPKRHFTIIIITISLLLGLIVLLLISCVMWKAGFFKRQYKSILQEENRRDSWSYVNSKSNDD
T2 sequence (P26011 whole entry): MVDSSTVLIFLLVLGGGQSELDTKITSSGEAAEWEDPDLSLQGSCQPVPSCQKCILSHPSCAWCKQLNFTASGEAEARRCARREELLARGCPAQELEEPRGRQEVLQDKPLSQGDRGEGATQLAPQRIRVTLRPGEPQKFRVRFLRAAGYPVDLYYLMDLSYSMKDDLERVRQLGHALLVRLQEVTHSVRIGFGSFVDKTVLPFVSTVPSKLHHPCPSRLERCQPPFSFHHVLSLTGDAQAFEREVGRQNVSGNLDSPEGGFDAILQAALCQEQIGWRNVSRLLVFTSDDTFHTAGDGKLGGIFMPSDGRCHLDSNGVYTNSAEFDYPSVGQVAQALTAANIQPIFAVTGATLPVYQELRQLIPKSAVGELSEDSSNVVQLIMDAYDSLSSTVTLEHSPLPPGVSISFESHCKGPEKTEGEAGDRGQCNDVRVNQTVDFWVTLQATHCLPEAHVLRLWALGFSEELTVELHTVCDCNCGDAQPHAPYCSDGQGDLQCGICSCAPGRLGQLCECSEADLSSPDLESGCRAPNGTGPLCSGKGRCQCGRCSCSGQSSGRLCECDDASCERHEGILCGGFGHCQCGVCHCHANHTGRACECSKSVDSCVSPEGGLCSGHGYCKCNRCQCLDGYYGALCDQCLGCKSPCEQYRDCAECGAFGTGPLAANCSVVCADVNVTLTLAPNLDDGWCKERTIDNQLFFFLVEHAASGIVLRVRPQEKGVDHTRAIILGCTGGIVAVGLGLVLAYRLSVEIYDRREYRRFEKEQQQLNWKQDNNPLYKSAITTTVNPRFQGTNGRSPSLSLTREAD
The assay can be described thus: Inhibition of alpha4beta7 assessed as inhibition of Mn(2+)-activated adhesion of mouse TK-1 T cells to mouse MAdCAM-1 incubated for 1 hr by cell adhesion assay. The method in brief: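 TK-1 cells (mouse AKR/Cum CD8+ α4β7+/α4β1− T lymphoma), cultured at 37 °C in RPMI 1640 with 10% FCS and 0.05 mM β-mercaptoethanol. HBSS/10 mM Hepes buffer; cells preincubated with peptide 1 h at room temperature, then activated with MnCl2 to 2 mM. Added at 10⁶ cells/well to glass slides coated with mouse MAdCAM-1-Fc (10 µg/ml, 4 °C overnight, FBS-blocked); adhesion 30 min at room temperature.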

For assay [2], the target named is T1, Integrin alpha-4/beta-7 (Mus musculus). The assay can be described thus: Inhibition of alpha4beta7 assessed as inhibition of Mn(2+)-activated adhesion of mouse TK-1 T cells to mouse MAdCAM-1 at <5 to 10 uM incubated for 1 hr by cell adhesion assay. The method in brief:
as §1

Assay [3] shares this target. The assay can be described thus: Inhibition of alpha4beta7 assessed as inhibition of Mn(2+)-activated adhesion of mouse TK-1 T cells to mouse MAdCAM-1 at 100 uM incubated for 1 hr by cell adhesion assay. The method in brief:
as §1

The target is the same in assay [4]. The assay can be described thus: Inhibition of alpha4beta7 assessed as inhibition of Mn(2+)-activated adhesion of mouse TK-1 T cells to mouse MAdCAM-1 at 25 uM incubated for 1 hr by cell adhesion assay. The method in brief: as §1

`N=C(N)NCCC[C@H](NC(=O)CCCC[C@@H]1SC[C@@H]2NC(=O)N[C@@H]21)C(=O)N[C@@H](CCCNC(=N)N)C(=O)N[C@@H](CCCNC(=N)N)C(=O)N[C@@H](CCCNC(=N)N)C(=O)N[C@@H](CCCNC(=N)N)C(=O)N[C@@H](CCCNC(=N)N)C(=O)N[C@@H](CCCNC(=N)N)C(=O)N[C@@H](CCCNC(=N)N)C(=O)N[C@@H](CCC(=O)O)C(=O)N[C@@H](CCCNC(=N)N)C(=O)N[C@@H](Cc1ccc(-c2ccccc2)cc1)C(=O)O` (Biotin-RRRRRRRRER[Bip]-OH): the inhibition is 80.2% in assay [1] and 91.3% in assay [3]. The IC50 at Integrin alpha-4/beta-7 was 7.3 µM. The inhibition entry in assay [2] and in assay [4] was “Active” throughout.

`N=C(N)NCCC[C@H](NC(=O)[C@H](CCCNC(=N)N)NC(=O)[C@H](CCCNC(=N)N)NC(=O)[C@H](CCCNC(=N)N)NC(=O)[C@H](CCCNC(=N)N)NC(=O)[C@H](CCCN=C(N)N)NC(=O)[C@H](CCCN=C(N)N)NC(=O)[C@H](CCCN=C(N)N)NC(=O)CCCC[C@@H]1SC[C@@H]2NC(=O)N[C@@H]21)C(=O)N[C@@H](CCC(=O)O)C(=O)N[C@@H](CCCN=C(N)N)C(=O)N[C@@H](Cc1ccc(C2CCCCC2)cc1)C(=O)O` (Biotin-RRRRRRRRER[X1]-OH): on Integrin alpha-4/beta-7, the IC50 came out at 19 µM.

Consider `CCc1ccc(-c2ccc(C[C@H](NC(=O)[C@H](CCCNC(=N)N)NC(=O)[C@H](CCC(=O)O)NC(=O)[C@H](CCCNC(=N)N)NC(=O)[C@H](CCCNC(=N)N)NC(=O)[C@H](CCCNC(=N)N)NC(=O)[C@H](CCCNC(=N)N)NC(=O)[C@H](CCCNC(=N)N)NC(=O)[C@H](CCCNC(=N)N)NC(=O)[C@H](CCCNC(=N)N)NC(=O)[C@H](CCCNC(=N)N)NC(=O)CCCC[C@@H]3SC[C@@H]4NC(=O)N[C@@H]43)C(=O)O)cc2)cc1` (Biotin-RRRRRRRRER[X2]-OH), for which the inhibition in assay [1] amounted to 58%; in assay [3], 74.2%. Further, the IC50 at Integrin alpha-4/beta-7 is 14.3 µM. The inhibition entry in assay [2] and in assay [4] was “Active” throughout.
